Compound activity as filed in PubChem BioAssay.
Shown is part of a subset that was picked to be rich in hits.
Lmaj promast: inhibitors of Leishmania major promastigote growth; Leishmania major promastigotes, resazurin fluorescence viability; inhibition, % at 10 µM; 9% of 200,000 active; in the data active means inhibition above about 50%;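 further: promastigotes grown with compound for 44 hours at 28 °C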
Hsp70 act: transcriptional activators of Hsp70; AID 1203; HeLa Hsp70 promoter luciferase reporter, luminescence; scaled: vehicle 0, proteasome-inhibitor control 100%; activation, % at 10 µM; 0.04% of 200,000 active;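 active means activation above the mean across all tested compounds plus 3 SD, cutoff set per campaign, cut at about 5.5% in these data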;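 further: 100% = MG132 at 30 µM as the positive control and 0% = DMSO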
HSF-1 act: increases HSF-1 driven luciferase reporter signal | 1.7% of 300,000 active | NIH3T3-HGL HSF-1 luciferase reporter, MG132, 8 h; 100% = twice DMSO control signal | activation, % at 9 µM | AID 504408;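 active means mean replicate activation of at least 50% with a set share of replicates each reaching 50%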;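 further: 0% = median of the neutral control wells and 100% = twice that signal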
T cruzi repl: T. cruzi replication inhibition; T. cruzi beta-gal in NIH3T3, luminescence, 90 h; inhibition, % (no concentration beside the values); 1.4% of 300,000 active; AID 1885;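 active means mean inhibition across valid replicates above about 55%, limit read from the data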;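 further: signal also drops with host cell toxicity which is not excluded here; 0% = plate median of DMSO wells and 100% = zero luminescence signal; higher percent means less beta-gal luminescence so fewer parasites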
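Assay system: NIH/3T3 fibroblasts plus reporter T. cruzi. Amount: NIH/3T3 cells, 5,000 per well. Buffer or medium: DMEM, 2% fetal bovine serum. Doses: compound pinned at 50 nL/well, DMSO. Schedule: ≥90 h infection period, 3 h prior cell attachment. Signal: luminescent β-galactosidase signal after 60 min lysis. Read-out: parasite load inhibition, %.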
HSF1 inhib: HSF1 inhibition; NIH3T3-HGL HSE-luciferase, MG132-induced, luminescence 8 h; stronger effect = lower value; activity change, negative = inhibition, % at 7.5 µM (by protocol); 0.77% of 300,000 active; AID 2098;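 active means more than half of replicate wells show activity change below -50%, luminescence cut by over half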;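 further: luciferase reports HSF-1 transcriptional activity via heat shock element; 0% = median of DMSO wells and -100% = zero luminescence signal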
* marks the source's active call; other numbers are inactive results; ? = inconclusive; . = no result given.

SMILES	Lmaj promast	Hsp70 act	HSF-1 act	T cruzi repl	HSF1 inhib
CC1(CCc2ccccc2)NC(=O)N(CC(=O)N2CC(=O)Nc3ccccc32)C1=O (stereo not given)	.	.	17.3	6.1	3.5
CCS(=O)(=O)NCC(c1cccnc1)N1CCN(c2ccc(OC)cc2)CC1 (stereo not given)	3.1	-0.2	2.8	57.7*	-4.7
Cc1cc(Cl)cc(Cl)c1OCCOCCN(C)C	65.4*	0.1	-15.6	23.0	1.5
COc1ccc(-n2nnnc2SCC(=O)Nc2ccccc2N2CCOCC2)cc1	98.6*	-0.1	6.7	28.4	1.1
O=C(NCCSCc1ccc(Cl)cc1Cl)c1ccc(CN2CCOCC2)cc1	89.4*	-0.4	14.4	4.0	2.7
CC(=O)CSc1nc2c(c(=O)[nH]c(=O)n2C)n1Cc1cccc(Br)c1	.	.	58.3*	-8.1	29.5
O=C1COc2ccc(N3C(=O)C=CC3=O)cc2N1	-1.5	-0.2	-58.2	-5.7	?
O=C(OCC(=O)N1CCCC1=O)c1cc(Cl)ccc1O	.	.	-21.2	-8.4	-5.5
COc1ccc(CC2(CO)CCN(Cc3ccc4nsnc4c3)CC2)cc1	88.5*	-0.4	-13.1	20.5	5.1
CCOc1cc(/C=C/c2ccc3cccc([N+](=O)[O-])c3n2)ccc1O	72.7*	0.1	4.0	1.6	-4.9
O=C(N/N=C/c1ccc(Br)o1)c1cc([N+](=O)[O-])cc([N+](=O)[O-])c1	94.3*	-0.2	.	34.3	.
CCOC(=O)c1c(C)[nH]c(C)c1C(=O)CSc1nnc(-c2ccc(OC(F)F)cc2)o1	3.2	0.1	-8.4	9.3	-8.3
COc1ccc(NC(=O)C23CC4CC(C2)CC(n2cnc(Br)n2)(C4)C3)cc1OC	-3.0	-0.5	22.1	5.6	0.5
Cc1ccc(-n2nc(C)c3c2OC(N)=C(C#N)C3c2ccncc2)cc1 (stereo not given)	2.6	0.0	62.1*	-7.3	17.3
O=C(NC(=S)Nc1ccc(NC(=O)c2cccs2)cc1)c1ccco1	32.0	-0.3	-51.4	8.4	?
Cc1cc(Cl)c(S(=O)(=O)N2CCN(c3ccccn3)CC2)cc1OCC(=O)NC1CCCCC1	.	.	23.8	25.6	13.9
CC(=O)Nc1ccc(NC(=O)C(Cc2ccccc2)NC(=O)C2CCC(C)CC2)cc1 (stereo not given)	-0.6	0.0	25.4	-14.4	2.2
C/C(=N\Nc1nc(C)cc(C)n1)c1ccc(N2CCOCC2)cc1	-7.7	-0.1	-2.0	-9.2	-4.5
CN1CCN(c2ccccc2NC(=O)COc2ccc(Br)cc2)CC1	74.4*	-0.4	-7.8	18.6	-0.8
COc1cccc(N(CC(=O)Nc2cccnc2)S(C)(=O)=O)c1	-2.3	-0.3	-85.0	-27.3	-80.8*
C=CCOc1ccccc1CNCc1cccnc1	87.5*	-0.3	-14.9	-7.5	-6.7
O=C(COC(=O)c1cc[n+]([O-])cc1)Nc1cccc(Cl)c1Cl	-5.8	-0.3	-70.5	2.3	-66.4*
COc1ccc(C(C(=O)NC2CCCC2)N(C(=O)c2snc(-c3ccc(F)cc3)c2N)c2ccc(F)cc2)cc1 (stereo not given)	71.0*	0.2	10.4	29.4	-0.6
Cc1ccc(N=Nc2c(C)[nH]n(C(N)=S)c2=O)cc1C	29.6	-0.2	22.9	12.8	11.4
COC(=O)C1=C(C)N(CCCC(=O)O)C(=O)NC1c1ccc(-c2ccccc2)cc1 (stereo not given)	-4.2	0.2	-4.9	0.2	-1.1
SMILES	Lmaj promast	Hsp70 act	HSF-1 act	T cruzi repl	HSF1 inhib
S=C(Nc1ccccc1Cl)N(Cc1cccnc1)Cc1ccco1	94.9*	0.0	0.7	38.0	5.0
Cc1ccc(Nc2nnc(SCC(=O)N(C)C3CCS(=O)(=O)C3)s2)cc1 (stereo not given)	55.6*	-0.2	16.9	5.2	2.1
COc1ccccc1/C=C/CN1CCCC(CCC(=O)NCc2ccc(F)c(F)c2)C1 (stereo not given)	10.7	0.0	-5.8	67.6*	3.2
Cc1occc1C(=O)Nc1cccc2ccccc12	3.1	0.3	72.5*	-10.1	57.2
CCCCn1c(=O)[nH]c(=O)c2c1nc(-c1ccccn1)n2CC	.	.	19.5	-11.3	12.2
Cc1cc(N2CCN(C)CC2)ccc1NC(=O)c1ccc(-c2ccc(Cl)cc2)o1	.	.	2.6	58.5*	-1.3
Cc1cc(NC(=O)CSc2nc(C)c(C)c(=O)[nH]2)no1	.	.	10.7	-1.1	0.8
CNC(=S)NCCN1CCOCC1	50.6*	-0.3	-9.8	-6.0	-11.3
COc1ccc(S(=O)(=O)Nc2nc3ccccc3nc2Nc2ccc3c(c2)OCO3)cc1	5.4	0.0	2.6	-8.7	-0.2
CCOC(=O)N1CCC(n2c(SCC(=O)N3CCC(C)CC3)nc3ccccc3c2=O)CC1	22.9	-0.5	11.2	34.6	5.6
COCc1[nH]nc2c1C1(CCSCC1)C(C#N)=C(N)O2	-3.3	-0.2	-87.8	-9.0	-84.6*
Brc1ccc(OCCCCN2CCCCC2)cc1	.	.	7.7	38.6	-5.9
NS(=O)(=O)c1cccc(NC(=O)c2cccc(Oc3ccccc3)c2)c1	.	.	10.2	-3.6	0.3
O=C(c1ccccc1)N1CCN(CC2CC=CCC2)CC1 (stereo not given)	70.2*	-0.3	-57.1	-7.4	-47.4
CCOc1ccc(N2C(=O)CC(NC3CCN(C(=O)c4ccc(F)cc4)CC3)C2=O)cc1 (stereo not given)	.	.	12.7	-0.9	2.3
O=S(=O)(NCc1cc(-c2ccccc2Cl)no1)c1ccccc1	79.1*	-0.3	-2.0	1.8	5.0
Cc1ccc(C2CC(=O)Nc3c2ccc2ccccc32)cc1[N+](=O)[O-] (stereo not given)	95.5*	-0.2	4.5	10.2	-2.4
CC(C)(C)NC(=O)NC(=O)COC(=O)CCC1CCCC1	.	.	-6.0	-10.2	-8.0
CC(=O)NNC(=S)NC(=O)c1cccc([N+](=O)[O-])c1	67.6*	-0.2	0.4	-28.1	-0.5
COc1cccc(-n2c(C)cc(/C=C3\C(=N)N4N=C(CC(=O)N5CCOCC5)SC4=NC3=O)c2C)c1	.	.	11.5	-1.8	0.4
Oc1ccc2ccccc2c1/C=N/Nc1nnc(-c2ncc[nH]2)c2ccccc12	100.4*	-0.3	-8.5	58.3*	-10.4
CCN1CCSc2ccc(C(=O)NCc3cccc(F)c3)cc21	.	.	18.4	28.0	11.3
Oc1ccc(N=Nc2ccc3ccccc3c2)cc1	.	.	?	-20.6	7.0
CSc1nc(N)nc(N(C)C)n1	.	.	-8.4	-9.0	-4.0
Cc1ccc(C(=O)Nc2cccc(NC(=O)c3ccc(C)c([N+](=O)[O-])c3)n2)cc1[N+](=O)[O-]	.	.	-9.9	14.0	-1.9
